Pemphigus Ab inh: blocks pemphigus antibody binding to human desmoglein-3. P32926. DSG3-coupled beads, scFv-anti-DSG3-GFP binding, flow cytometry; stronger effect = lower value. binding (percent of control), % at 10 µM. 310,000 tested, 0.48% active. AID 588358;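 active = binding more than 3 SD below its plate's average and above zero; inconclusive = below that plate limit but binding exactly zero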;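 also: hits lower antibody fragment binding to DSG3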
Target sequence (P32926 whole entry, looked up, the tested form may be a part): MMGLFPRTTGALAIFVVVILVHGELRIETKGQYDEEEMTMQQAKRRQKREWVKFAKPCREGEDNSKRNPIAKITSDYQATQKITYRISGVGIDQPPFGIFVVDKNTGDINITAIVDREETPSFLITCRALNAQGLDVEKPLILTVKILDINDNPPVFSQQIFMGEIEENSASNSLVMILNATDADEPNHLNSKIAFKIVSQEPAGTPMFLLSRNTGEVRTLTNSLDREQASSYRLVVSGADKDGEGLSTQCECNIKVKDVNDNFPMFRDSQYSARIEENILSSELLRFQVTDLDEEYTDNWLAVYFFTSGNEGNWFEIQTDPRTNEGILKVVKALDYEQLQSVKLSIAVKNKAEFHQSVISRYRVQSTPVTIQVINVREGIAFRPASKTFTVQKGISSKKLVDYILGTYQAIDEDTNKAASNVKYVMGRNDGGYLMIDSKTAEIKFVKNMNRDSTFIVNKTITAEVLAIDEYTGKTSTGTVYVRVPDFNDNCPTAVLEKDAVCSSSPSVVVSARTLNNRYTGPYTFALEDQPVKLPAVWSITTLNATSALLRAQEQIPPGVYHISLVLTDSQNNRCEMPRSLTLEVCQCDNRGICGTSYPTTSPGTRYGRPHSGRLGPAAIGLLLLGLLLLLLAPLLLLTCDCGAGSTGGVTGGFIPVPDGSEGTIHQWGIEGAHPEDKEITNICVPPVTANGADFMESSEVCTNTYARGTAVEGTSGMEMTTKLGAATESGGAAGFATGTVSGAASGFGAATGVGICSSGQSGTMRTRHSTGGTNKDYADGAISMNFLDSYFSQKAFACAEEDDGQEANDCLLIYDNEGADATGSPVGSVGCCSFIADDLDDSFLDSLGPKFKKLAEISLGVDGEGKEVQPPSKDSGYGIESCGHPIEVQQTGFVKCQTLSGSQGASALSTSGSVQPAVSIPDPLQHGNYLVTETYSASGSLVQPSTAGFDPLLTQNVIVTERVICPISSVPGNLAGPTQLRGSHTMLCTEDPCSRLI
Efflux pump inh: blocks antifungal efflux pumps in multiplex yeast assay | S. cerevisiae Candida pump triplex, Nile Red efflux | inhibition, % at 10 µM | 330,000 tested, 0.44% active;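 active = plate passing quality check with inhibition over a set limit, or well fluorescence over plate mean plus 4 SD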;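 also: Nile Red retained in pooled yeast measured as flow cytometry median fluorescence; higher means more Nile Red kept so more efflux inhibition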
Arr AP2 block: blocks beta-arrestin peptide binding to AP2 adaptin; 340,000 tested, 0.31% active; FITC-arrestin peptide / GST-AP2 beads, flow cytometry; AP2 beta2 appendage carries R879A mutation; AID 504490; inhibition, % at 10 µM;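 active = inhibition above a set limit, near 3 SD of compounds lacking own fluorescence, cut at about 54% in these data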
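test system = AP2 appendage R879A on GSH beads | buffer or medium = PBS plus Tween 20 (0.05%) and BSA (0.1%) | incubation = 12 min plus 1 h, RT | detection = bead flow cytometry, FITC channel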
Neddylation inh: blocks human cullin neddylation | P61081+Q13564 | TR-FRET cullin neddylation, biochemical | inhibition, % at 25 µM | 360,000 tested, 0.58% active; in the data active = inhibition above about 36%
Yeast cmpd fluor: compound fluorescence in yeast efflux pump counter-screen | shares compounds with Efflux pump inh | S. cerevisiae AD/pABC3, flow cytometry | fluorescence ratio to DMSO, % at 10 µM | 1,700 tested, 4% active | AID 588517;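 active = fluorescence ratio to DMSO above its plate's cutoff, the plate mean ratio plus 5 SD, cut at about 210% in these data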;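 also: unstained yeast with no Nile Red so the signal is compound autofluorescence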
CaMdr1 efflux inh: inhibitors of Candida albicans Mdr1 efflux pump | shares compounds with Efflux pump inh | S. cerevisiae AD/CaMDR1, Nile Red efflux, flow cytometry | inhibition, % at 10 µM | 1,700 tested, 1% active | AID 588518; in the data active = inhibition above about 26%;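 also: higher means more Nile Red retained so more efflux inhibition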
CaCdr2 efflux inh: Candida Cdr2 efflux pump inhibition; AID 588520; shares compounds with Efflux pump inh; Nile Red retention ratio vs DMSO, % at 10 µM; S. cerevisiae AD/CaCDR2, Nile Red retention, flow cytometry; 1,700 tested, 4% active; in the data active = Nile Red retention ratio vs DMSO above about 190%;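 also: higher ratio means more blocking of Cdr2 efflux of the dye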
CaCdr1 efflux inh: Candida Cdr1 efflux pump inhibition; shares compounds with Efflux pump inh; S. cerevisiae AD/CaCDR1, Nile Red efflux, flow cytometry; inhibition, % at 10 µM; 1,700 tested, 1% active;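 active = inhibition above the screen-wide mean plus twice its standard deviation, cut at about 32% in these data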
A number is an active result; - = inactive; ? = inconclusive; . = no result shown. A selection: hits, their analogues and other compounds. The true share with any hit is near 1.7%.

SMILES	Pemphigus Ab inh	Efflux pump inh	Arr AP2 block	Neddylation inh	Yeast cmpd fluor	CaMdr1 efflux inh	CaCdr2 efflux inh	CaCdr1 efflux inh
O=C(COC(=O)c1ccc2c(c1)OCCO2)Nc1cccc(S(=O)(=O)N2CCOCC2)c1	-	0.5	-	-	-	-	-	-
CC1Cc2ccccc2N1C(=O)COC(=O)c1ccc(O)cc1 (centres undefined)	-	-	-	-	.	.	.	.
COc1ccc(S(=O)(=O)N(C)C[C@H]2Oc3c(NC(=O)NC4CCCCC4)cccc3C(=O)N([C@H](C)CO)C[C@@H]2C)cc1	-	131	-	-	-	28	-	-
Cc1cc(=O)oc2cc(OCC(=O)N3CCOCC3)ccc12	-	.	-	-	.	.	.	.
Cc1ccc(/C=N/Nc2nc(Cl)c(Cl)cc2Cl)s1	-	-	-	-	.	.	.	.
Cc1cccn2c(=O)c3cc(S(=O)(=O)c4ccc(F)cc4)c(=N)n(Cc4ccco4)c3nc12	-	0.6	-	.	-	-	-	-
CN1CCN(Cc2cc(Cl)c3cccnc3c2OC(=O)c2cccs2)CC1	-	11.1	-	-	-	-	-	-
COc1ccc(-c2nc(NC(=O)CSc3nnc(C)s3)ns2)cc1	-	0.8	-	-	-	-	-	-
Cc1ccccc1OCC(=O)Nc1nnc(C2CCCCC2)s1	-	-	-	-	-	-	-	-
COc1cc(OC)c(C(=O)Oc2ccc3c(c2)OCO3)cc1OC	-	-	-	-	.	.	.	.
O=C1c2cc(CO)cc(O)c2C(=O)c2c(O[C@@H]3OC(CO)[C@@H](O)[C@@H](O)[C@@H]3O)cccc21 (some centres undefined)	-	-	-	-	.	.	.	.
C/C(=N\NC(=O)CCCNc1ccccc1)c1ccncc1	-	1.1	-	-	-	-	-	-
CCCS(=O)(=O)NC(=O)C1(C)CCCN(C(=O)c2cncc(Br)c2)C1 (centres undefined)	.	.	.	-	.	.	.	.
O=C(Nc1ccc(N2CCCC2)c(S(=O)(=O)Nc2cccc(C(F)(F)F)c2)c1)c1cccs1	-	-	-	-	.	.	.	.
CC(C)n1c(N2CCN(C(=O)c3cccs3)CC2)nc2ccccc21	-	-	-	-	.	.	.	.
O=C(NCC(c1cccs1)N1CCOCC1)c1ccc(Cl)c(S(=O)(=O)N2CCOCC2)c1 (centres undefined)	-	1.1	-	-	-	-	-	-
O=C(COc1ccc(Br)cc1F)Nc1nnc(C2CC2)s1	-	-	-	-	-	-	-	-
CN(C)S(=O)(=O)c1ccc(N2CCCC2)c(C(=O)Nc2nc3c(ccc4ccccc43)s2)c1	-	1.9	-	-	-	-	-	-
COc1cc2c(cc1NC(=O)CSCC(=O)O)oc1ccccc12	-	-	-	-	.	.	.	.
COc1cc(C(=O)NC(=S)Nc2ccc3c(c2)C(=O)N(C)C3=O)cc(OC)c1OC	.	12	-	-	-	-	-	-
Cc1ccc(CCNC(=O)CCNS(=O)(=O)c2ccc3c(c2)c(=O)n(C)c(=O)n3C)cc1	-	9.0	-	-	-	-	-	-
O=C(c1cc2c(s1)CCCC2)N1CCN(S(=O)(=O)c2ccccc2C(F)(F)F)CC1	-	6.7	-	-	-	-	-	-
O=C1OCCN1C(=O)[C@H]1[C@H](c2ccc(F)cc2)C(c2cccc(Cl)c2)=NN1c1ccccc1	-	1.4	-	.	-	-	-	-
COc1c(-c2ccccc2)oc2c(ccc3occc32)c1=O	-	-	-	-	.	.	.	.
CC(C)n1c(N2CCN(CC(=O)NCc3cccs3)CC2)nc2ccccc21	.	1.5	-	-	-	-	-	-
SMILES	Pemphigus Ab inh	Efflux pump inh	Arr AP2 block	Neddylation inh	Yeast cmpd fluor	CaMdr1 efflux inh	CaCdr2 efflux inh	CaCdr1 efflux inh
O=C(c1nc2nc(-c3ccccc3)cc(C(F)(F)F)n2n1)N1CCOCC1	-	-	-	-	.	.	.	.
Cc1cccc(NC(=S)N(CCN(C)C)Cc2cccs2)c1	-	1.0	-	-	-	-	-	-
Nc1ccc(Cn2ccc3c4c(N)nc(N)nc4ccc32)cc1	-	.	-	-	.	.	.	.
COc1ccccc1NC(=O)N1CCC(C(=O)c2ccc(F)cc2)CC1	-	7.5	-	-	-	-	-	-
CCN1CCN(c2cc(SC(C)C)nc(-c3ccc(OC)cc3)n2)CC1	-	.	-	-	-	-	-	-
COc1ccc(CCOC(=O)c2ccc(N)c([N+](=O)[O-])c2)cc1	-	6.6	-	-	-	-	.	-
COC(=O)C/C=C/[C@@H](C)[C@@H](/C=N/OCC[C@@H]1C=C[C@H](OC(C)=O)[C@@H](COC(C)=O)O1)NS(=O)(=O)c1ccc(C)cc1	.	-	.	.	.	.	.	.
O=S(=O)(Cc1ccccc1)N1CCN(Cc2ccc3c(c2)OCO3)CC1	-	1.1	-	-	-	-	-	-
CC(NC(=O)CCSCCC(=O)NC(C)c1ccccc1)c1ccccc1 (centres undefined)	-	1.2	-	-	-	-	-	-
Cn1c(CNC(=O)CNC(=O)c2cccc(F)c2)cc(=O)n(C)c1=O	.	-	-	-	.	.	.	.
COc1cccc(-c2cc(C(=O)NC3CCCC3)c3ccccc3n2)c1	-	-	-	-	.	.	.	.
CC(=O)c1ccc(N2CCN(C(C)C(=O)Nc3ccc4c(c3)OCCO4)CC2)cc1 (centres undefined)	-	-	-	-	.	.	.	.
O=C(N/N=C/c1cccn1-c1ccc([N+](=O)[O-])cc1)c1cccnc1	-	-	-	-	.	.	.	.
O=C(Cc1ccccc1)Nc1ccc(NC(=O)c2ccc(Br)cc2)cc1	-	-	-	-	.	.	.	.
Cc1cc(Cl)c2oc(C(=O)N(C)CCc3cnn(C)c3)c(C)c2c1	.	-	-	-	.	.	.	.
CNC(=O)N(O)C1N(c2ccccc2)C(=S)SC1(C)C (centres undefined)	-	8.0	-	-	-	-	-	-
CCCCNC(=O)[C@H]1C[C@H]1[C@@H](O)[C@H](CO)NC(=O)[C@H](Cc1ccccc1)NC(=O)OC(C)(C)C	-	-	-	-	.	.	.	.
CCCCn1c(SCC(=O)NCc2ccco2)nc2c(sc3ccccc32)c1=O	-	-	-	-	.	.	.	.
CC(C)(C)n1nnnc1C(c1cc2ccccc2o1)N1CCCCC1 (centres undefined)	.	.	.	-	.	.	.	.
CCSc1cc(N2CCCC2)nc(-c2ccc(C)cc2)n1	-	-	-	-	-	-	-	-
CCc1ccccc1NC(=O)Nc1ccc(F)cc1	-	-	-	-	.	.	.	.
COc1ccc(/C=N\NC(=O)c2ccccc2OC)cc1COc1c(F)c(F)c(F)c(F)c1F	.	9.2	-	-	-	-	-	-
CCOc1ccccc1-c1nc(C(N)=O)c2[nH]c(=O)n(-c3ccccc3)c2n1	-	-	-	-	-	-	-	-
Cc1cc(C)c(C)c(S(=O)(=O)N2CCN(C(=O)C3CSC4(C)CCC(=O)N34)CC2)c1C (centres undefined)	-	-	-	-	.	.	.	.
COc1ccc(N2C(=O)C(CC(=O)O)S/C2=N\N=C\c2cccs2)cc1 (centres undefined)	-	-	-	-	.	.	.	.
CC(=O)c1ccc(-c2csc(N3CCC(C(N)=O)CC3)n2)cc1	.	-	.	.	.	.	.	.
N#CCSc1nc2c(sc(=S)n2Cc2ccco2)c(=O)n1-c1ccc(F)cc1	-	5.9	-	-	-	-	-	-
O=C(COC(=O)CN1C(=O)NC2(CCCC2)C1=O)Nc1ccccc1C(F)(F)F	-	-	-	-	.	.	.	.
O=C(COc1ccccc1Cl)c1ccc[nH]1	-	0.7	-	-	-	-	-	-
COc1ccc(NC(=O)c2ccco2)cn1	.	-	-	-	.	.	.	.

Screening results deposited in PubChem BioAssay by several laboratories.
